ChEMBL document CHEMBL3112403, “Design, synthesis and evaluation of second generation MurF inhibitors based on a cyanothiophene scaffold” (Eur J Med Chem, 2014)
pIC50: −log10 of the molar value. Active and inactive are the calls of the source. The rule behind the calls is not given here.

Experiments:
[1] = biological target: T1, UDP-N-acetylmuramoyl-tripeptide--D-alanyl-D-alanine ligase (Streptococcus pneumoniae) (UniProt Q9ZHC3); test: Inhibition of Streptococcus pneumoniae MurF ligase using D-Ala-D-Ala as substrate assessed as residual activity at 100 uM after 15 mins by malachite green assay
T1 sequence (whole entry): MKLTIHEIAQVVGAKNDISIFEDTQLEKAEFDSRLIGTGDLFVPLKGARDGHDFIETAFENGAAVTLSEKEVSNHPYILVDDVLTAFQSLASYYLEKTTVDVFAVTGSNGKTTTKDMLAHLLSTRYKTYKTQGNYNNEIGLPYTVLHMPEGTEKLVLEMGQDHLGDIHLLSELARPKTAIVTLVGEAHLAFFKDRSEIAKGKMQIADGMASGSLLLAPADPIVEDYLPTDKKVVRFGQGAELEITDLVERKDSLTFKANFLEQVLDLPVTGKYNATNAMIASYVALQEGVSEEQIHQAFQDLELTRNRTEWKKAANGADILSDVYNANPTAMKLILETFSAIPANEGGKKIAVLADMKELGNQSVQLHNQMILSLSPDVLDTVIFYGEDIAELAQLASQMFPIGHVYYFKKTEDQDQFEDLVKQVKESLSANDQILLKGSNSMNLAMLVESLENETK
In short: (§1)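 Purified S. pneumoniae MurF in 50 mM Hepes pH 8.0 with 50 mM MgCl2, 0.005% Triton X-114, 100 µM D-Ala-D-Ala, 50 µM UMtri-L-Lys and 250 µM ATP, with 5% DMSO final. After 15 min at 37 °C, Biomol reagent was added and absorbance read at 650 nm, in duplicate. RA was taken against a 5% DMSO control. IC50 was the 50% RA point from seven concentrations.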

Escherichia coli [2] = test: Inhibition of […] MurF ligase using D-Ala-D-Ala as substrate assessed as residual activity at 100 uM after 15 mins by malachite green assay
In short: (§2)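 After 15 min at 37 °C, Biomol reagent was added and phosphate read at 650 nm, in duplicate. RA was taken relative to a 5% DMSO control. IC50 was taken as the concentration giving 50% RA, from seven concentrations.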

Staphylococcus aureus [3] = test: Antibacterial activity against Staphylococcus aureus SH1000 assessed as decrease in membrane integrity at 4 times MIC by BacLight assay; format: functional, organism-based
In short: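 Membrane damage was measured with the BacLight assay in cells exposed to compound at 4 × MIC and compared with a drug-free control.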

[4] = biological target: T2, UDP-N-acetylmuramoyl-tripeptide--D-alanyl-D-alanine ligase (Streptococcus pneumoniae, UniProt Q9ZHC3); test: Inhibition of Streptococcus pneumoniae MurF ligase using D-Ala-D-Ala as substrate after 15 mins by malachite green assay; in short: as §1
T2 sequence (Q9ZHC3 whole entry): T1 sequence (whole entry)

Escherichia coli [5] = test: Antibacterial activity against Escherichia coli ES100 harboring tolC deletion mutant assessed as growth inhibition by broth microdilution method; format: functional
In short: (§3)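 MIC by broth microdilution in Mueller-Hinton broth following CLSI guidelines. ES100 is the tolC derivative of AB734, and SM1411 is the acrAB derivative of 1411; both are efflux-deficient E. coli strains. Growth inhibition was read as the minimum inhibitory concentration.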

Escherichia coli [6] = test: Antibacterial activity against Escherichia coli SM1411 harboring acrAB deletion mutant assessed as growth inhibition by broth microdilution method; format: functional; in short: as §3
Escherichia coli [7] = test: Antibacterial activity against Escherichia coli AB734 assessed as growth inhibition by broth microdilution method in presence of polymyxin B nonapeptide; format: functional
In short: (§4)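 Broth microdilution MIC in Mueller-Hinton broth per CLSI, run with 4 µg/mL polymyxin B nonapeptide to permeabilize the outer membrane.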

Escherichia coli [8] = test: Antibacterial activity against Escherichia coli AB734 assessed as growth inhibition by broth microdilution method; format: functional
In short: (§5)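 MICs by broth microdilution in Mueller-Hinton broth following CLSI guidelines.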

Escherichia coli [9] = test: Antibacterial activity against Escherichia coli 1411 assessed as growth inhibition by broth microdilution method in presence of polymyxin B nonapeptide; format: functional; in short: as §4
Escherichia coli [10] = test: Antibacterial activity against Escherichia coli 1411 assessed as growth inhibition by broth microdilution method; format: functional; in short: as §5
Staphylococcus aureus [11] = test: Antibacterial activity against Staphylococcus aureus SH1000 assessed as growth inhibition by broth microdilution method; format: functional; in short: as §5
[12] = Inhibition of Escherichia coli MurF ligase using D-Ala-D-Ala as substrate after 15 mins by malachite green assay; in short: as §2
[13] = biological target: T1, UDP-N-acetylmuramoyl-tripeptide--D-alanyl-D-alanine ligase (Streptococcus pneumoniae); test: Inhibition of Streptococcus pneumoniae MurF ligase using D-Ala-D-Ala as substrate assessed as residual activity at 250 uM after 15 mins by malachite green assay; in short: as §1
Escherichia coli [14] = test: Inhibition of […] MurF ligase using D-Ala-D-Ala as substrate assessed as residual activity at 250 uM after 15 mins by malachite green assay; in short: as §2

Structure (SMILES) | Activity [1] [%] | Activity (Escherichia coli [2]) [%] | Activity (Staphylococcus aureus [3]) | pIC50 [4] | MIC (Escherichia coli [5]) [µg/mL] | MIC (Escherichia coli [6]) [µg/mL] | MIC (Escherichia coli [7]) [µg/mL] | MIC (Escherichia coli [8]) [µg/mL] | MIC (Escherichia coli [9]) [µg/mL] | MIC (Escherichia coli [10]) [µg/mL] | MIC (Staphylococcus aureus [11]) [µg/mL] | pIC50 [12] | Activity [13] [%] | Activity (Escherichia coli [14]) [%]
N#Cc1c(NC(=O)c2cccc(OCC3CCCC3)c2)sc2c1CCCC2 | 81 | 99 |  |  |  |  |  |  |  |  |  |  |  | 
N#Cc1c(NC(=O)c2cc(OCCNC(=N)N)ccc2Cl)sc2c1CCC(c1ccc(O)cc1)C2 (configuration not stated) |  |  | inactive |  |  |  |  |  |  |  |  |  |  | 
N#Cc1c(NC(=O)c2cc(OCc3ccccc3)ccc2Cl)sc2c1CCCC2 | 81 | 82 |  |  |  |  |  |  |  |  |  |  |  | 
Cl.N#Cc1c(NC(=O)c2cc(OCCNC(=N)N)ccc2Cl)sc2c1CCN(Cc1ccccc1)C2 |  |  | inactive | 4.26 | 8 | 32 | 16 | 32 | 16 | 32 | 8 | 4.24 |  | 
N#Cc1c(NC(=O)c2cccc(OCCN)c2)sc2c1CCCC2 | 98 | 93 |  |  |  |  |  |  |  |  |  |  |  | 
N#Cc1c(NC(=O)c2cc(OCCNC(=O)C(F)(F)F)ccc2Cl)sc2c1CCNC2.O=C(O)C(F)(F)F |  |  |  |  | > 256 | > 256 | > 256 | > 256 | > 256 | > 256 | > 256 |  | 99 | 91
COC(=O)c1ccc(CN2CCc3c(sc(NC(=O)c4cc(OCCNC(=N)N)ccc4Cl)c3C#N)C2)cc1.Cl |  |  | inactive | 4.43 | 8 | 16 | 32 | 64 | 32 | 64 | 8 | 4.10 |  | 
N#Cc1c(NC(=O)c2cccc(OCc3ccc(Cl)cc3)c2)sc2c1CCCC2 | 102 | 97 |  |  |  |  |  |  |  |  |  |  |  | 
N#Cc1ccc(COc2ccc(Cl)c(C(=O)Nc3sc4c(c3C#N)CCCC4)c2)cc1 | 102 | 97 |  |  |  |  |  |  |  |  |  |  |  | 
N#Cc1c(NC(=O)c2cccc(OCn3cccn3)c2)sc2c1CCCC2 | 89 | 85 |  |  |  |  |  |  |  |  |  |  |  | 
Cl.N#Cc1ccc(CN2CCc3c(sc(NC(=O)c4cc(OCCNC(=N)N)ccc4Cl)c3C#N)C2)cc1 |  |  | inactive | 4.21 | 16 | 16 | 32 | 256 | 32 | 128 | 16 | 4.18 |  | 
COc1ccc(CN2CCc3c(sc(NC(=O)c4cc(OCCN)ccc4Cl)c3C#N)C2)cc1 |  |  | inactive | 3.90 | 32 | 64 | 64 | 128 | 64 | 128 | 128 | 4.14 |  | 
